In ChEMBL document CHEMBL1128540, “Synthesis and quantitative structure-activity relationships of dequalinium analogues as K+ channel blockers: investigation into the role of the substituent at position 4 of the quinoline ring” (J Med Chem, 1995):

Assays:
[1] = target: Small conductance calcium-activated potassium channel (Rattus norvegicus, UniProt P70604+P70606+P70605); assay: The SKCa-blocking action was assessed by its ability to inhibit the after hyperpolarization (AHP) in cultured rat sympathetic neurones; format: functional, cell-based; details: sympathetic neuron
How it was run: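 SKCa block was read as inhibition of the after-hyperpolarization following action potentials in cultured rat sympathetic neurones. Each compound was tested at two to four concentrations on at least three cells, and IC50 was taken for 50% AHP inhibition. Concentrations above 10–30 μM were generally avoided. Dequalinium was included as reference in each series.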

[2] = Equieffective molar ratio(EMR) to that of the dequalinium, causing 50% inhibition of AHP(action potential).; format: functional
How it was run: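 AHP inhibition in cultured rat sympathetic neurones. Each compound was tested at two to four concentrations on at least three cells, with dequalinium run as reference in the same series (one to three compounds per series). EMR is the ratio of test compound to dequalinium concentration giving 50% AHP inhibition within the same experiment. Test concentrations above 10–30 μM were generally avoided.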

Compound	IC50 [1] [µM]	EMR [2]
Nc1cc[n+](CCCCCCCCCC[n+]2ccc(N)c3ccccc32)c2ccccc12	1.4	1.3
Cc1cc[n+](CCCCCCCCCC[n+]2ccc(C)c3ccccc32)c2ccccc12	14.5	26
Nc1ccc2c(NCc3ccccc3)cc[n+](CCCCCCCCCC[n+]3ccc(NCc4ccccc4)c4ccc(N)cc43)c2c1	0.5	0.9
COc1cc2c3cc1Oc1cc(ccc1O)C[C@@H]1c4c(cc(OC)c(O)c4Oc4ccc(cc4)C[C@@H]3N(C)CC2)CC[N+]1(C)C.[Cl-]	7.5	
CN(C)c1cc[n+](CCCCCCCCCC[n+]2ccc(N(C)C)c3ccccc32)c2ccccc12	1.4	1.4
c1ccc(Nc2cc[n+](CCCCCCCCCC[n+]3ccc(Nc4ccccc4)c4ccccc43)c3ccccc23)cc1	2.4	3.4
c1ccc2c(c1)ccc[n+]2CCCCCCCCCC[n+]1cccc2ccccc21	21	15
CN(c1ccccc1)c1cc[n+](CCCCCCCCCC[n+]2ccc(N(C)c3ccccc3)c3ccccc32)c2ccccc12	1.4	1.7
CC(=O)Nc1cc[n+](CCCCCCCCCC[n+]2ccc(NC(C)=O)c3ccccc32)c2ccccc12	4.5	5.5
Cc1cc(N)c2ccccc2[n+]1CCCCCCCCCC[n+]1c(C)cc(N)c2ccccc21.[Cl-].[Cl-] [DEQUALINIUM CHLORIDE]	0.74	1
c1ccc(CNc2cc[n+](CCCCCCCCCC[n+]3ccc(NCc4ccccc4)c4ccccc43)c3ccccc23)cc1	0.52	0.7
[O-]c1cc[n+](CCCCCCCCCC[n+]2ccc([O-])c3ccccc32)c2ccccc12	> 10	> 10
Nc1c2c([n+](CCCCCCCCCC[n+]3c4c(c(N)c5ccccc53)CCCC4)c3ccccc13)CCCC2	1	0.9
c1ccc(Oc2cc[n+](CCCCCCCCCC[n+]3ccc(Oc4ccccc4)c4ccccc43)c3ccccc23)cc1	2.7	6.5
COc1cc(OC)c(CNc2cc[n+](CCCCCCCCCC[n+]3ccc(NCc4c(OC)cc(OC)cc4OC)c4ccccc43)c3ccccc23)c(OC)c1	0.6	1
CC(=O)O[C@H]1C[C@@H]2CC[C@@H]3[C@H](CC[C@@]4(C)[C@H]3C[C@H]([N+]3(C)CCCCC3)[C@@H]4OC(C)=O)[C@@]2(C)C[C@@H]1[N+]1(C)CCCCC1.[Br-].[Br-] [PANCURONIUM BROMIDE]	6.8	
